A short description of the data set: Toxicity liver stage against HepG2, at 10uM. Details: test concentration 10 uM, cell line HepG2-A16-CD81EGFP. The note with it: human, HepG2-A16-CD81EGFP cells; read-out: INHIBITION
It counts as cell-based. A digest of the protocol: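 Uninfected HepG2-A16-CD81EGFP cells, 3 × 10^3 per well, 1536-well, plated on prespotted compound at 10 μM final, parasite-free screening media added to match infected plates; puromycin 10 μM positive, DMSO 0.5% negative; run in parallel with 48 h PbLuc assay at 37 °C, 5% CO2; viability by CellTiter-Glo luminescence, normalized to controls.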

For `COc1ccc(Cl)cc1CN(CC(N)=O)C(C)C`, the cytotoxicity at 10 µM worked out at 1.49%. For `Cc1cc(C)c(CNC(=O)NC(C)c2ccc3c(c2)CCC3)c(=O)[nH]1` (stereo not given), the cytotoxicity at 10 µM was 27.4%.

For the molecule `COCc1ccc(CN[C@H]2C[C@@H](Cc3cc(CCO)on3)C2(C)C)o1`, the cytotoxicity at 10 µM was -1.68%. `O=c1[nH]c2ncccc2n1C1CCNCC1`: the cytotoxicity at 10 µM was 11.5%.

In the case of `Cc1noc([C@H]2C[C@@H]3CCN(c4nnc(C)s4)C[C@H]3O2)n1`, the cytotoxicity at 10 µM was found to be 3.55%. Then `C1CCC(NC2CCCN(Cc3noc(C4CC4)n3)C2)C1` (stereo not given), with -5.05%; and `Cc1cc(C(=O)NCc2cccs2)c2c(C3CCCN3)noc2n1` (stereo not given), with 6.36%; and `COCc1noc(-c2ccc(N3CCCC3c3ccc(F)cc3)nc2)n1` (stereo not given), with 5.79%. The result for `COc1ccc(NC(=O)Cn2nc(C)c(C)cc2=O)c(OC)c1` reads -3.62%. Consider `Cc1nn(C)c(C)c1CN(C)C(=O)C1COc2ccccc2C1` (stereo not given), for which the cytotoxicity at 10 µM was -3.35%. Turning to `Cc1ncc2c(n1)CCCC2NC(=O)c1ccccc1C(=O)O` (stereo not given), the cytotoxicity at 10 µM was -11.7%.

`Brc1ccc2[nH]c3c(c2c1)CCCC3c1nn[nH]n1` (stereo not given): the cytotoxicity at 10 µM was found to be 4.49%. Then `CCCOc1ncccc1CNc1nnc(C)c(C)c1C#N`, with -14.3%; and `CN1CCC(n2nc(CC3CC3)nc2-c2ccc(F)cc2Cl)CC1`, with -1.84%; and `COc1cccc(CNC(=O)C(C)n2ccnc2C(C)C)c1OC` (stereo not given), with -1.68%. Then `CCCSCC(=O)NS(=O)(=O)c1ccc2c(c1)OCCO2`, with -9.78%; and `Cc1ccc(N(C)CC(O)COCc2ccccc2)c(C)c1` (stereo not given), with 3.67%; and `CC(C)(N)C(=O)N1CCC(c2nccnc2Oc2cccc(F)c2)CC1`, with -13.2%. As to `CCCc1nc(CN2CCOC(Cn3cccn3)C2)no1` (stereo not given), the cytotoxicity at 10 µM is -27.1%. Then `O=C(Nc1cccc(N2CCCC2)c1)C1CCCN1c1nccs1` (stereo not given), with -6.08%.

Regarding `COc1ccccc1C(C)CNC(=O)c1[nH]ncc1Br` (stereo not given), the cytotoxicity at 10 µM is 18.1%. The result for `Cc1ccnn1CCC(=O)N1CCCC[C@@]2(C)[C@@H]1CCC(=O)N2C` reads 3.38%; that for `CS(=O)(=O)CCSc1nnc(Cc2ccccc2F)o1`, 0.313%; that for `CC(C)Oc1ncnc2c1CCN(Cc1ccoc1)CC2`, 2.56%.

As for `COCCS(=O)(=O)Nc1ccc(-n2nccc2C(F)(F)F)cc1`, the cytotoxicity at 10 µM was found to be 1.26%. `CC(=O)N1CCN(C[C@H]2CC[C@@H](Cc3ccc4ncccc4c3)O2)CC1`: the cytotoxicity at 10 µM was -9.14%. On to `CCC(O)CN1CCN(C(=O)c2cccn2Cc2cccs2)CC1` (stereo not given), for which the cytotoxicity at 10 µM is -5.74%. `CCOc1cccc2c1OCC(C(=O)NS(=O)(=O)c1ccc(Br)s1)=C2`: the cytotoxicity at 10 µM was -11.6%. Then `Cc1n[nH]c(C)c1NC(=O)CN1CCc2c(nc(C3CC3)n2C)C1`, with -3.15%; and `O=C(NCCS(=O)(=O)N1CCN(c2ncccn2)CC1)c1ccccc1`, with -3.28%. The result for `CCN1C(=O)C2(CCCCC2)NC1c1cc(C#N)n(C)c1C` (stereo not given) reads 4.59%; that for `COc1ccc(CN2CC[C@H]3O[C@@H](C(=O)NCC4CC4)CC[C@H]32)cc1`, 7.31%; that for `CC1(C)CN(C(=O)CCc2nc(-c3ccncc3)no2)CCO1`, -3.16%. With `CCc1nnc(CN2CCN(C(C)=O)CC2)o1`, the cytotoxicity at 10 µM was 4.39%. The result for `O=C(c1c[nH]c2ncccc12)N(Cc1ccco1)C1CCCC1` reads 2.07%; that for `COc1cc(OC)cc(-c2noc(CC(N)c3ccccc3)n2)c1` (stereo not given), 4.47%. With `CCN(CC)C(=O)Cc1csc(C(C)C)n1`, the cytotoxicity at 10 µM is -1.55%. The result for `Cn1cnc(S(=O)(=O)N2CCOCC2)c1Cl` reads 5.9%; that for `Cc1cncc(C(=O)N2CCOc3nc(C)ccc32)c1`, 5.19%; that for `COCC(=O)Nc1cc(S(=O)(=O)C(F)(F)F)ccc1OC`, 17.3%.

Values taken from ChEMBL document CHEMBL4513216, “Probing the Open Global Health Chemical Diversity Library for Multistage-Active Starting Points for Next-Generation Antimalarials” (ACS Infect Dis, 2020).
